The values that follow come from ChEMBL document CHEMBL1134691, “3-Phenyl-5-acyloxymethyl-2H,5H-furan-2-ones: synthesis and biological activity of a novel group of potential antifungal drugs” (2001).

SMILES strings stand for the structures. Values after ≈ are worked out from the molar mass of the structure shown.

As a reminder, the MIC is the lowest concentration found to suppress growth.

Test [1] deals with Lichtheimia corymbifera. The test is described as follows: In vitro inhibition of Absidia corymbifera 272 growth for 24 hours. In kind it is functional. The conditions noted are these: Lichtheimia corymbifera, 24 h; read-out: MIC. In a few lines: (§1)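 Filamentous isolates tested by microdilution per NCCLS M27-A in RPMI 1640 plus L-glutamine, buffered with 0.165 M MOPS to pH 7.0. Final inoculum 5 × 10^3 cfu/mL. Compounds in DMSO (final ≤2%), 2-fold series over 1000–0.24 µmol/L. Plates held at 35 °C and read visually after 24 and 48 h. MIC taken as 80% inhibition of control growth; determined twice in duplicate.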

The subject of test [2] is Lichtheimia corymbifera. The test is described as follows: In vitro inhibition of Absidia corymbifera 272 growth for 48 hours. The settings on record: Lichtheimia corymbifera, 48 h; read-out: MIC. It counts as functional. The method, boiled down: as §1
The subject of test [3] is Pichia kudriavzevii. The test is described as follows: Inhibition of Candida krusei ATCC 6258 growth for 24 hours in vitro. In kind it is functional. The settings on record: Pichia kudriavzevii, ATCC 6258, 24 h; read-out: MIC. The method, boiled down: (§2)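 NCCLS M27-A broth microdilution in RPMI 1640 with L-glutamine and 0.165 M MOPS, pH 7.0. Isolates kept on Sabouraud dextrose agar. Inoculum 5 × 10^3 cfu/mL final. Compounds were diluted in DMSO (≤2% final) and tested in 2-fold dilutions of 1000–0.24 µmol/L. Incubation at 35 °C, OD540 read at 24 and 48 h. MIC = 80% growth inhibition versus control; assays run twice in duplicate.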

Test [4] deals with Pichia kudriavzevii. The test is described as follows: Inhibition of Candida krusei ATCC 6258 growth for 48 hours in vitro. It counts as functional. The settings on record: Pichia kudriavzevii, ATCC 6258, 48 h; read-out: MIC. The method, boiled down: as §2
For test [5], the system named is Pichia kudriavzevii. The test is described as follows: Inhibition of Candida krusei E28 growth for 24 hours in vitro. In kind it is functional. The conditions noted are these: Pichia kudriavzevii, 24 h; read-out: MIC. The method, boiled down: as §2
Test [6] relates to Pichia kudriavzevii. The test is described as follows: Inhibition of Candida krusei E28 growth for 48 hours in vitro. It counts as functional. The conditions noted are these: Pichia kudriavzevii, 48 h; read-out: MIC. In a few lines: as §2
Test [7] deals with Aspergillus fumigatus. The test is described as follows: Inhibition of Aspergillus fumigatus 231 growth for 48 hours in vitro. It counts as functional. The settings on record: Aspergillus fumigatus, 48 h; read-out: MIC. The method, boiled down:
as §1

Test [8] has as its system Clavispora lusitaniae. Nature of the test: Inhibition of Candida lusitaniae 2446/I growth for 24 hours in vitro. The settings on record: Clavispora lusitaniae, 24 h; read-out: MIC. It counts as functional. In a few lines: as §2
Test [9] relates to Clavispora lusitaniae. The test is described as follows: Inhibition of Candida lusitaniae 2446/I growth for 48 hours in vitro. The settings on record: Clavispora lusitaniae, 48 h; read-out: MIC. It counts as functional. In a few lines:
as §2

The test system of test [10] is Candida parapsilosis. Nature of the test: Inhibition of Candida parapsilosis ATCC 22019 growth for 24 hours in vitro. It counts as functional. The settings on record: Lodderomyces parapsilosis, ATCC 22019, 24 h; read-out: MIC. The method, boiled down: as §2
Test [11] has as its system Candida parapsilosis. Nature of the test: Inhibition of Candida parapsilosis ATCC 22019 growth for 48 hours in vitro. The conditions noted are these: Lodderomyces parapsilosis, ATCC 22019, 48 h; read-out: MIC. In kind it is functional. In a few lines:
as §2

Test [12] has as its system Candida albicans. The test is described as follows: Inhibition of Candida albicans ATCC 44859 growth for 24 hours in vitro. It counts as functional. The conditions noted are these: Candida albicans, ATCC 44859, 24 h; read-out: MIC. The method, boiled down: as §2
The subject of test [13] is Candida albicans. Nature of the test: Inhibition of Candida albicans ATCC 44859 growth for 48 hours in vitro. The conditions noted are these: Candida albicans, ATCC 44859, 48 h; read-out: MIC. In kind it is functional. The method, boiled down: as §2
Test [14] deals with Candida albicans. Nature of the test: Inhibition of Candida albicans ATCC 90028 for 24 hours in vitro. It counts as functional. The settings on record: Candida albicans, ATCC 90028, 24 h; read-out: MIC. The method, boiled down: as §2
Test [15] relates to Candida albicans. Nature of the test: Inhibition of Candida albicans ATCC 90028 for 48 hours in vitro. In kind it is functional. The settings on record: Candida albicans, ATCC 90028, 48 h; read-out: MIC. In a few lines: as §2
Test [16] deals with Nakaseomyces glabratus. The test is described as follows: Inhibition of Candida glabrata 20/I growth for 24 hours in vitro. The settings on record: Nakaseomyces glabratus, 24 h; read-out: MIC. In kind it is functional. In a few lines:
as §2

Test [17] concerns Nakaseomyces glabratus. Nature of the test: Inhibition of Candida glabrata 20/I growth for 48 hours in vitro. The conditions noted are these: Nakaseomyces glabratus, 48 h; read-out: MIC. It counts as functional. The method, boiled down: as §2
The test system of test [18] is Candida tropicalis. The test is described as follows: Inhibition of Candida tropicalis 156 growth for 24 hours in vitro. It counts as functional. The conditions noted are these: Candida tropicalis, 24 h; read-out: MIC. In a few lines:
as §2

For test [19], the system named is Trichosporon beigelii. Nature of the test: Inhibition of Trichosporon beigelli 1188 for 24 hours in vitro. It counts as functional. The conditions noted are these: Trichosporon beigelii, 24 h; read-out: MIC. In a few lines: (§3)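 Microdilution following NCCLS M27-A. Medium: RPMI 1640 with L-glutamine, 0.165 M MOPS, pH 7.0. Final inoculum 5 × 10^3 cfu/mL. Compounds dissolved in DMSO, final ≤2%, serially halved from 1000 to 0.24 µmol/L. Incubated at 35 °C and read at 24 and 48 h. MIC defined as 80% inhibition of control growth; run twice in duplicate.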

For test [20], the system named is Trichosporon beigelii. The test is described as follows: Inhibition of Trichosporon beigelli 1188 for 48 hours in vitro. The settings on record: Trichosporon beigelii, 48 h; read-out: MIC. It counts as functional. The method, boiled down: as §3
Test [21] is described as follows: Inhibition of Trichophyton mentagrophytes 445 growth for 72 hours in vitro. The settings on record: Trichophyton benhamiae, 72 h; read-out: MIC. It counts as functional, Arthroderma benhamiae. The method, boiled down:
(§4)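 Dermatophyte grown in MOPS-buffered (0.165 M, pH 7.0) RPMI 1640 containing L-glutamine, in an M27-A microdilution format. Inoculum 5 × 10^3 cfu/mL final. Compounds from DMSO stocks (≤2% final), 2-fold dilutions 1000–0.24 µmol/L. Incubated at 35 °C, growth judged visually at 72 and 120 h. MIC endpoint is 80% inhibition relative to control; measured twice in duplicate.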

A short description of test [22]: Inhibition of Trichophyton mentagrophytes 445 growth for 120 hours in vitro. It counts as functional, Arthroderma benhamiae. The settings on record: Trichophyton benhamiae, 120 h; read-out: MIC. The method, boiled down: as §4
The test system of test [23] is Aspergillus fumigatus. The test is described as follows: Inhibition of Aspergillus fumigatus 231 growth for 24 hours in vitro. It counts as functional. The settings on record: Aspergillus fumigatus, 24 h; read-out: MIC. The method, boiled down: as §1
Test [24] concerns Candida tropicalis. The test is described as follows: Inhibition of Candida tropicalis 156 growth for 48 hours in vitro. The conditions noted are these: Candida tropicalis, 48 h; read-out: MIC. In kind it is functional. The method, boiled down:
as §2

`OC(Cn1cncn1)(Cn1cncn1)c1ccc(F)cc1F` [FLUCONAZOLE]: the minimal inhibitory concentration (MIC) was more than 128 µM in the test on Lichtheimia corymbifera [1]; more than 128 µM in the test on Lichtheimia corymbifera [2]; 32 µM (≈ 9.8 µg/mL) in the test with Pichia kudriavzevii [3]; 64 µM (≈ 19.6 µg/mL) in the test on Pichia kudriavzevii [4]; 16 µM (≈ 4.9 µg/mL) in the test with Pichia kudriavzevii [5]; 32 µM (≈ 9.8 µg/mL) in the test with Pichia kudriavzevii [6]. Moreover, the minimum inhibitory concentration (MIC) with Aspergillus fumigatus [7] was more than 128 µM; in the test on Clavispora lusitaniae [8], 1 µM (≈ 0.306 µg/mL); in the test on Clavispora lusitaniae [9], 1 µM (≈ 0.306 µg/mL); in the test with Candida parapsilosis [10], 2 µM (≈ 0.613 µg/mL); with Candida parapsilosis [11], 4 µM (≈ 1.23 µg/mL); with Candida albicans [12], 0.25 µM (≈ 0.0766 µg/mL). The minimum inhibitory concentration (MIC) was determined as 0.5 µM (≈ 0.153 µg/mL) in the test on Candida albicans [13]; 0.25 µM (≈ 0.0766 µg/mL) in the test with Candida albicans [14]; 1 µM (≈ 0.306 µg/mL) with Candida albicans [15]; 4 µM (≈ 1.23 µg/mL) in the test with Nakaseomyces glabratus [16]; 16 µM (≈ 4.9 µg/mL) with Nakaseomyces glabratus [17]; 0.5 µM (≈ 0.153 µg/mL) with Candida tropicalis [18]. Besides, the MIC with Trichosporon beigelii [19] was 1 µM (≈ 0.306 µg/mL); in the test with Trichosporon beigelii [20], 2 µM (≈ 0.613 µg/mL); in test [21], 8 µM (≈ 2.45 µg/mL); in test [22], 16 µM (≈ 4.9 µg/mL); in the test with Aspergillus fumigatus [23] it was more than 128 µM; in the test on Candida tropicalis [24] it was more than 128 µM.
`O=C1OC(COC(=O)c2ccc(Cl)cc2)C=C1c1cccc(Cl)c1` (stereo not drawn): the MIC with Lichtheimia corymbifera [1] worked out at 3.91 µM (≈ 1.42 µg/mL); with Lichtheimia corymbifera [2], 15.6 µM (≈ 5.68 µg/mL); in the test on Pichia kudriavzevii [3], 7.81 µM (≈ 2.84 µg/mL); in the test on Pichia kudriavzevii [4] it was 15.6 µM (≈ 5.68 µg/mL); with Pichia kudriavzevii [5], 15.6 µM (≈ 5.68 µg/mL); in the test with Pichia kudriavzevii [6], 15.6 µM (≈ 5.68 µg/mL). The minimal inhibitory concentration (MIC) in the test with Aspergillus fumigatus [7] was 3.91 µM (≈ 1.42 µg/mL); in the test on Clavispora lusitaniae [8] it was 7.81 µM (≈ 2.84 µg/mL); in the test with Clavispora lusitaniae [9], 15.6 µM (≈ 5.68 µg/mL); with Candida parapsilosis [10], 7.81 µM (≈ 2.84 µg/mL); with Candida parapsilosis [11], 31.2 µM (≈ 11.3 µg/mL); in the test on Candida albicans [12] it was 1.95 µM (≈ 0.708 µg/mL). Also, the MIC came out at 3.91 µM (≈ 1.42 µg/mL) in the test with Candida albicans [13]; 7.81 µM (≈ 2.84 µg/mL) in the test with Candida albicans [14]; 7.81 µM (≈ 2.84 µg/mL) with Candida albicans [15]; 1.95 µM (≈ 0.708 µg/mL) with Nakaseomyces glabratus [16]; 1.95 µM (≈ 0.708 µg/mL) in the test on Nakaseomyces glabratus [17]; 15.6 µM (≈ 5.68 µg/mL) in the test on Candida tropicalis [18]. Moreover, the minimal inhibitory concentration (MIC) in the test on Trichosporon beigelii [19] came out at 7.81 µM (≈ 2.84 µg/mL); in the test with Trichosporon beigelii [20], 15.6 µM (≈ 5.68 µg/mL); in test [21], 1.95 µM (≈ 0.708 µg/mL); in test [22], 3.91 µM (≈ 1.42 µg/mL); in the test with Aspergillus fumigatus [23], 1.95 µM (≈ 0.708 µg/mL); in the test on Candida tropicalis [24], 31.2 µM (≈ 11.3 µg/mL).
